Results from ChEMBL document CHEMBL5247577, “Improved Selective Class I HDAC and Novel Selective HDAC3 Inhibitors: Beyond Hydroxamic Acids and Benzamides” (ACS Med Chem Lett, 2019).

Assays:
[1] = biological target: Histone deacetylase; experiment: Inhibition of HDAC in human HeLa cells using FLUOR DE LYS-SIRT1 as fluorogenic substrate incubated for 4 hrs by spectrophotometer based analysis; format: cell-based
[2] = biological target: Histone deacetylase 1 (Homo sapiens, UniProt Q13547); experiment: Inhibition of human recombinant his tagged HDAC1 expressed in baculovirus expression system using FLUOR DE LYS-SIRT1 as fluorogenic substrate preincubated for 10 mins followed by substrate addition and measured after 1 hr by spectrophotometer based analysis
[3] = biological target: Voltage-gated inwardly rectifying potassium channel KCNH2 (Homo sapiens, UniProt Q12809); experiment: Inhibition of hERG potassium channel incubated for 4 hrs by fluorescence polarization assay; format: toxicity
[4] = AUC in NMRI mouse plasma at 5 to 20 mg/kg, po by LC/MS/MS analysis; format: ADME, organism-based; parameters: route po; conditions: NMRI, plasma, dose 5-20 mg/kg, read-out: AUC
Method in brief: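 Compound given orally as its tartrate salt at 20 mg/kg in mouse, 10 mg/kg in rat and 5 mg/kg in minipig.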

[5] = Metabolic stability in mouse plasma assessed as half life; format: ADME, cell-free
[6] = Metabolic stability in human plasma assessed as half life; format: ADME, cell-free
[7] = Metabolic stability in mouse hepatocyte assessed as half life; format: ADME, cell-based; conditions: hepatocytes
[8] = Metabolic stability in human hepatocyte assessed as half life; format: ADME, cell-based; conditions: hepatocytes
[9] = biological target: Histone deacetylase 2 (Homo sapiens, UniProt Q92769); experiment: Inhibition of human HDAC2
[10] = biological target: Histone deacetylase 3 (Homo sapiens, UniProt O15379); experiment: Inhibition of human HDAC3 expressed in baculovirus infected insect cells using FLUOR DE LYS-SIRT1 as fluorogenic substrate preincubated for 10 mins followed by substrate addition and measured after 1 hr by spectrophotometer based analysis
Sequence of Histone deacetylase 3 (O15379 whole entry): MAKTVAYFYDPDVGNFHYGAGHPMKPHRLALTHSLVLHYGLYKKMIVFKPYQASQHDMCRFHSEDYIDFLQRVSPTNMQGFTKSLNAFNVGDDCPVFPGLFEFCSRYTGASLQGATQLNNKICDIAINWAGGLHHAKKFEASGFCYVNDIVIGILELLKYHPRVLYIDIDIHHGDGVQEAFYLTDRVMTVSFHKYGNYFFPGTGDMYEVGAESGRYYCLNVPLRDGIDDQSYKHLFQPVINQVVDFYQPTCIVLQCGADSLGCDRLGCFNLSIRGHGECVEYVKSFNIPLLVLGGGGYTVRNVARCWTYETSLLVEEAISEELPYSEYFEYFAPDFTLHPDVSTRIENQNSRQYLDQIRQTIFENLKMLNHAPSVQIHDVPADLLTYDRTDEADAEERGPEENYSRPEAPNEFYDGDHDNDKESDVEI

Sequence of Voltage-gated inwardly rectifying potassium channel KCNH2 (Q12809 whole entry): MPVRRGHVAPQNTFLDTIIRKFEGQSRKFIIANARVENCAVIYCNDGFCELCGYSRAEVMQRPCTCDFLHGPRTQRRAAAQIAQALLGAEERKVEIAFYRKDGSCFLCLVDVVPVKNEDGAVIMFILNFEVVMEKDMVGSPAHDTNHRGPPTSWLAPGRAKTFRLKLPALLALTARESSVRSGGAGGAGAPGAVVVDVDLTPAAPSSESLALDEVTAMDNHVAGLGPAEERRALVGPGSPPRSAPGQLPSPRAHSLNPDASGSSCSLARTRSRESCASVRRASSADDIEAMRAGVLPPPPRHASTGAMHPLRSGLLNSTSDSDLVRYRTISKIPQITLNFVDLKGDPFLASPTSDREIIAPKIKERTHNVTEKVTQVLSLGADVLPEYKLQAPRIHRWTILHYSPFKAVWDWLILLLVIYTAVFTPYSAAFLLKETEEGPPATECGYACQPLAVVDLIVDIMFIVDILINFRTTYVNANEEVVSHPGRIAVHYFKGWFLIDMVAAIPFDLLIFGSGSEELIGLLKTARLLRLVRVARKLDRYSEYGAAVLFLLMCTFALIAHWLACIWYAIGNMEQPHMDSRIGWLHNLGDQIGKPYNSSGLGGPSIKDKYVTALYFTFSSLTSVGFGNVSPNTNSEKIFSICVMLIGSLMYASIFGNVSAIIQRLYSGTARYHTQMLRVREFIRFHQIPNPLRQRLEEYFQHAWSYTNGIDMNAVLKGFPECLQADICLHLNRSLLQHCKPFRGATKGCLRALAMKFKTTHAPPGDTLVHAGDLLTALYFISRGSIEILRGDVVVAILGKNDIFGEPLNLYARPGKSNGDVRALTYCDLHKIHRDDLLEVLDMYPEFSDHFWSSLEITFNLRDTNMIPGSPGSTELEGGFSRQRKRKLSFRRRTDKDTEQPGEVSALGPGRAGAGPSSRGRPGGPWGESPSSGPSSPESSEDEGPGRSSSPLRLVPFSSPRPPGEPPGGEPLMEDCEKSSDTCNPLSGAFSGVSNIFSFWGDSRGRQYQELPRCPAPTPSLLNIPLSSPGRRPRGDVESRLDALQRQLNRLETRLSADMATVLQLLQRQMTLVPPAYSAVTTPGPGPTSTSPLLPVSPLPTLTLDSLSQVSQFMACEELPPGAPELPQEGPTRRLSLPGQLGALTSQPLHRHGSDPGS
Sequence of Histone deacetylase 1 (Q13547 whole entry): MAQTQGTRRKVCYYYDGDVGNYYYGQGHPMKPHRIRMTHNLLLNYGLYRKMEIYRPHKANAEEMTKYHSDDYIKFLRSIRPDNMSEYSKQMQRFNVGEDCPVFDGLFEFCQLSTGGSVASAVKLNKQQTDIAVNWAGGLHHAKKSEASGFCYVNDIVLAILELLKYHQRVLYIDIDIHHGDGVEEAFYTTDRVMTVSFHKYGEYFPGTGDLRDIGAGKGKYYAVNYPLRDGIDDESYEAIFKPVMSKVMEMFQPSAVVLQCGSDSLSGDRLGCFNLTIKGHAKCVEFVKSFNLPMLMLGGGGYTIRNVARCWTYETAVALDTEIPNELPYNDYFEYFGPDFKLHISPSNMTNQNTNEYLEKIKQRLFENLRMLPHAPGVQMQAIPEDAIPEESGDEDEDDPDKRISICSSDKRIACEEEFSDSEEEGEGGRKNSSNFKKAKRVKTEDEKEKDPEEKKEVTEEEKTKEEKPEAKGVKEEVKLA
Sequence of Histone deacetylase 2 (Q92769 whole entry): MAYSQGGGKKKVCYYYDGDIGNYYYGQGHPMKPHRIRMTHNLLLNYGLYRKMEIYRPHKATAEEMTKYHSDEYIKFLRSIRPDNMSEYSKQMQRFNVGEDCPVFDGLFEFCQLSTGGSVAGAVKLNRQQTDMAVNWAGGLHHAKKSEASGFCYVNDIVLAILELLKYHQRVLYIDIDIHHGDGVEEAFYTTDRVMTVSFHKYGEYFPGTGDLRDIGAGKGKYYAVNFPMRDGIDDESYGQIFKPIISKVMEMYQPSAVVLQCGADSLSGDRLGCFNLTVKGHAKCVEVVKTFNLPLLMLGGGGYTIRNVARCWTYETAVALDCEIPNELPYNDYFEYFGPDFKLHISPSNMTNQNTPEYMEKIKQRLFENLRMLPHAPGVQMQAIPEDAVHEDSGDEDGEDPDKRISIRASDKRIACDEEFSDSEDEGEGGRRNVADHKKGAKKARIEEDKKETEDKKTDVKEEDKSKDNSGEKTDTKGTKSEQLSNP

| EC50 [1] [nM] | IC50 [2] [nM] | SMILES | IC50 [3] [µM] | other results |
| --- | --- | --- | --- | --- |
|  | 6070 | CNC(=O)CCCCC[C@H](NC(=O)c1cncs1)c1ncc(-c2ccc(CN(C)C)cc2)[nH]1 |  |  |
| 610 | 30.5 | CCC(=O)CCCCC[C@H](NC(=O)C(=O)N1CCOCC1)c1ncc(-c2cc3ccccc3nc2OC)o1 | > 30 |  |
| 138 | 3 | CCC(=O)CCCCC[C@H](NC(=O)Cn1ccnn1)c1ncc(-c2cc3ccccc3nc2OC)o1 | > 30 |  |
| 15 | 3.5 | CCC(=O)CCCCC[C@H](NC(=O)C(C)(C)N(C)C)c1ncc(-c2cc3ccccc3nc2OC)o1 |  | IC50 [9]: < 3.5 nM; IC50 [10]: < 3.5 nM |
| 430 | 17 | CCC(=O)CCCCC[C@H](NC(=O)C1(F)CN(C)C1)c1ncc(-c2cc3ccccc3nc2OC)o1 | 13.6 |  |
| 44 | 3.2 | CCC(=O)CCCCC[C@H](NC(=O)Cc1c(C)[nH]c2ccc(OC)cc12)c1ncc(-c2ccc3ccccc3c2)[nH]1 |  |  |
| 94 | 2.1 | CCC(=O)CCCCC[C@H](NC(=O)C1CN(C)C1)c1ncc(-c2cc3ccccc3[nH]c2=O)o1 | > 30 |  |

Continued, compound first:

| SMILES | EC50 [1] [nM] | IC50 [2] [nM] | IC50 [3] [µM] | other results |
| --- | --- | --- | --- | --- |
| CCC(=O)CCCCC[C@H](NC(=O)Cc1c(C)[nH]c2ccc(OC)cc12)c1ncc(-c2ccc3ccccc3c2)o1 | 412 | 19.6 |  |  |
| CNC(=O)CCCCC[C@H](NC(=O)CCc1c[nH]c2ccccc12)c1ncc(-c2ccc(-n3cccn3)cc2)[nH]1 |  | 860 |  |  |
| CCC(=O)CCCCC[C@H](NC(=O)C1CN(C)C1)c1ncc(-c2cc3ccccc3nc2OC)[nH]1 |  |  | 3 | AUC [4]: 0.9 µM·h |
| CCC(=O)CCCCC[C@H](NC(=O)C1CN(C)C1)c1ncc(-c2ccc3ccccc3c2)[nH]1 | 125 | 1.5 |  |  |
| CNC(=O)CCCCC[C@H](NC(=O)c1cncs1)c1ncc(-c2ccc3ccccc3c2)[nH]1 |  | 325 |  |  |
| CNC(=O)CCCCC[C@H](NC(=O)Cn1ccc2cc(C#N)ccc21)c1ncc(-c2ccc(CN(C)C)cc2)[nH]1 |  |  |  | half-life [5]: > 240 min; half-life [6]: > 240 min; half-life [7]: > 240 min; half-life [8]: > 240 min |
| CCC(=O)CCCCC[C@H](NC(=O)C12CCN(CC1)CC2)c1ncc(-c2cc3ccccc3nc2OC)o1 | 43 | 1.6 | 0.19 | IC50 [9]: < 3.5 nM; IC50 [10]: < 3.5 nM |
| CCC(=O)CCCCC[C@H](NC(=O)C1CNC(=O)C1)c1ncc(-c2cc3ccccc3nc2OC)o1 (some centres not stated) | 208 | 3.2 | > 30 |  |
| CNC(=O)CCCCC[C@H](NC(=O)CCc1c[nH]c2ccccc12)c1ncc(-c2ccc(CN(C)C)cc2)[nH]1 |  | 1370 |  |  |
| CCC(=O)CCCCC[C@H](NC(=O)C1CN(C)C1)c1ncc(-c2ccc3ccccc3c2)o1 | 873 | 12.2 |  |  |
